Assay results published in paper PMC7092849 (Biochemical and Biophysical Research Communications, 2018).
Entries after “also recorded” stand apart in the source; their conditions may differ. Non-standard residues stand in square brackets, D forms with d. No end group written: not given here. Hyp = O=C(O)[C@@H]1C[C@@H](O)CN1

Tests used:
3T3 cells [1] = format: cell-based, mouse
crystal structure = target: the molecule itself; test: crystal structure
3T3 cells [2] = test: Cytotoxicity assay; format: cell-based, mouse; settings: CCK-8, up to 1 mg/ml, Fig. 4D
Summary of the method: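 Mouse fibroblast BALB 3T3 cells were exposed to a recombinant collagen III tandem-repeat protein or collagen-derived peptides at concentrations up to 1000 μg/ml. Viability was read with CCK-8 following the manufacturer's manual. CC50 was the intended read-out.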

Molecule: bovine serum albumin [BSA, reference compound]
- cell adhesion activity (relative cell adhesion rate) (3T3 cells [1]): no significant adhesion activity

Molecule: C1P: native hCOL3A1 peptide, Gly483-Pro512 (GERGAPGFRGPAGPNGIPGEKGPAGERGAP)
- cell adhesion activity (relative cell adhesion rate) (3T3 cells [1]): the most potent cell adhesion activity; also recorded: much stronger cell adhesion activity than that of Type I collagen

B1: host-guest peptide C3Pa, (Pro-Hyp-Gly)3-FRGPAGPNGIPG-(Pro-Hyp-Gly)3 (peptide)
chain: P[Hyp]GP[Hyp]GP[Hyp]GFRGPAGPNGIPGP[Hyp]GP[Hyp]GP[Hyp]G
- stoichiometry N (crystal structure): 3

B2: T16: recombinant 480aa protein, 16 tandem repeats of the triple-helix fragment of hCOL3A1, Gly483-Pro512 (C1P) (protein)
chain: GERGAPGFRGPAGPNGIPGEKGPAGERGAPGERGAPGFRGPAGPNGIPGEKGPAGERGAPGERGAPGFRGPAGPNGIPGEKGPAGERGAPGERGAPGFRGPAGPNGIPGEKGPAGERGAPGERGAPGFRGPAGPNGIPGEKGPAGERGAPGERGAPGFRGPAGPNGIPGEKGPAGERGAPGERGAPGFRGPAGPNGIPGEKGPAGERGAPGERGAPGFRGPAGPNGIPGEKGPAGERGAPGERGAPGFRGPAGPNGIPGEKGPAGERGAPGERGAPGFRGPAGPNGIPGEKGPAGERGAPGERGAPGFRGPAGPNGIPGEKGPAGERGAPGERGAPGFRGPAGPNGIPGEKGPAGERGAPGERGAPGFRGPAGPNGIPGEKGPAGERGAPGERGAPGFRGPAGPNGIPGEKGPAGERGAPGERGAPGFRGPAGPNGIPGEKGPAGERGAPGERGAPGFRGPAGPNGIPGEKGPAGERGAP
modifications: left off: thioredoxin, end not stated, state not stated
- cell adhesion activity (relative cell adhesion rate) (3T3 cells [1]): very strong cell adhesion activity
- cytotoxicity (3T3 cells [2]): No obvious cytotoxicity
